Test results: ChEMBL document CHEMBL3352266
One block for each molecule: values may come before it. Activity calls are given as the source filed them. The rule behind the calls is not given here.

Assays:
Myeloperoxidase = molecular target: T1, Myeloperoxidase (Homo sapiens, UniProt P05164); experiment: Inhibition of myeloperoxidase (unknown origin) assessed as reduction in enzymatic hypochlorous acid production by spectrophotometry based taurine chlorination assay; format: single protein
T1 sequence (P05164 whole entry): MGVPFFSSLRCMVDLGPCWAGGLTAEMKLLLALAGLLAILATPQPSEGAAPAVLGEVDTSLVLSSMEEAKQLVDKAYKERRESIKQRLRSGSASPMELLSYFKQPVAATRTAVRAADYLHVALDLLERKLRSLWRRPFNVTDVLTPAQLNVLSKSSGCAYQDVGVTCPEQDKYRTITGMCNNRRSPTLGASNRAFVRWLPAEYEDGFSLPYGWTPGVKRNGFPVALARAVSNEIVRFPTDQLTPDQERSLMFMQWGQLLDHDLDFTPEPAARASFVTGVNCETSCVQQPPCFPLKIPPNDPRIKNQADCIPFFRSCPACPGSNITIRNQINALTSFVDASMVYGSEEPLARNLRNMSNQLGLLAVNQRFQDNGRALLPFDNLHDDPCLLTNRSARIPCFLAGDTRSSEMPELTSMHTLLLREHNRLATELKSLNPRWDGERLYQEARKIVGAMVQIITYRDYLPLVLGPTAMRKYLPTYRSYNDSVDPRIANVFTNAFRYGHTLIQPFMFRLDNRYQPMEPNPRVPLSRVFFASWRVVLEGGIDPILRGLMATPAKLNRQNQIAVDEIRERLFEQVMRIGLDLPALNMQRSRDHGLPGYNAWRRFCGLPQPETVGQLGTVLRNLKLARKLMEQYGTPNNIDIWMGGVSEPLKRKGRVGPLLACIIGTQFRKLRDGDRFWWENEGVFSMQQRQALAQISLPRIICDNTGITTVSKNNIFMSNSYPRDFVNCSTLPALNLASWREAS
Method in brief: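 Started with 40 μM H2O2 and stopped after 5 min with catalase. Developed with an equal volume of 500 uM TMB and 100 μM NaI in 300 mM acetate, pH 5.4. Absorbance read at 650 nm. IC50 given as mean of ≥3 trials ± SD.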

[1] = molecular target: T2, Myeloperoxidase (Homo sapiens) (UniProt P05164); experiment: Inhibition of myeloperoxidase (unknown origin) assessed as reduction in H2O2 consumption by H2O2-specific electrode based assay
T2 sequence (whole entry): T1 sequence (P05164 whole entry)
Method in brief: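 An H2O2-specific electrode sat in a continuously stirred vessel holding 30 μM H2O2, 154 mM NaCl and varied inhibitor concentrations in 10 mM phosphate buffer, pH 7.4. H2O2 concentration was followed in real time to derive IC50.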

Structure (SMILES): c1c2c(cc3c4n(nc13)CCCO4)OCO2
IC50 (Myeloperoxidase): 403 nM | inhibition [1]: Active

Structure (SMILES): CCCCCCCCn1[nH]c2ccccc2c1=O
IC50 (Myeloperoxidase): > 10000 nM

Structure (SMILES): O=c1c2ccccc2[nH]n1CCCO
IC50 (Myeloperoxidase): 1950 nM

Structure (SMILES): CC(=O)OCC(C)n1[nH]c2ccccc2c1=O (configuration not stated)
IC50 (Myeloperoxidase): 2120 nM

Structure (SMILES): CC(CCl)n1c(=O)c2ccccc2n1S(C)(=O)=O (configuration not stated)
IC50 (Myeloperoxidase): > 10000 nM

Structure (SMILES): CC(CBr)n1c(=O)c2ccccc2n1CC(=O)N1CCOCC1 (configuration not stated)
IC50 (Myeloperoxidase): > 10000 nM

Structure (SMILES): CC(C)n1c(=O)c2ccccc2n1CC(=O)N1CCOCC1
IC50 (Myeloperoxidase): > 10000 nM

Structure (SMILES): CC(C)n1c(=O)c2ccccc2n1S(C)(=O)=O
IC50 (Myeloperoxidase): > 10000 nM

Structure (SMILES): CCCCCCCCn1nc2ccccc2c1OCC
IC50 (Myeloperoxidase): > 10000 nM

Structure (SMILES): c1c2c(cc3c4n(nc13)CCS4)OCO2
IC50 (Myeloperoxidase): 87 nM | inhibition [1]: Active

Structure (SMILES): CC(C)n1[nH]c2ccccc2c1=O
IC50 (Myeloperoxidase): 660 nM | inhibition [1]: Active

Structure (SMILES): c1c2c(cc3c4n(nc13)CCCS4)OCO2
IC50 (Myeloperoxidase): 140 nM | inhibition [1]: Active

Structure (SMILES): COc1c2cc3c(cc2nn1C(C)C)OCO3
IC50 (Myeloperoxidase): 711 nM | inhibition [1]: Active

Structure (SMILES): CCCCCCCCn1nc2ccccc2c1OC
IC50 (Myeloperoxidase): > 10000 nM

Structure (SMILES): c1ccc2c3n(nc2c1)CCCS3
IC50 (Myeloperoxidase): 213 nM | inhibition [1]: Active

Structure (SMILES): O=c1c2ccccc2[nH]n1CCO
IC50 (Myeloperoxidase): 2470 nM

Structure (SMILES): c1ccc2c3n(nc2c1)CCS3
IC50 (Myeloperoxidase): 94 nM | inhibition [1]: Active

Structure (SMILES): CC(=O)OCC(C)n1c(=O)c2ccccc2n1C(C)=O (configuration not stated)
IC50 (Myeloperoxidase): > 10000 nM

Structure (SMILES): c1ccc2c3n(nc2c1)CCCO3
IC50 (Myeloperoxidase): 359 nM | inhibition [1]: Active

Structure (SMILES): CC(=O)n1c2ccccc2c(=O)n1C(C)C
IC50 (Myeloperoxidase): > 10000 nM

Structure (SMILES): CCCCn1[nH]c2ccccc2c1=O
IC50 (Myeloperoxidase): 792 nM | inhibition [1]: Active

Other lines, results leading:

IC50 (Myeloperoxidase): 1100 nM
Structure (SMILES): C#Cc1ccc(-n2nc3ccccc3c2OC)cc1

IC50 (Myeloperoxidase): 704 nM | inhibition [1]: Active
Structure (SMILES): COc1c2ccccc2nn1C(C)C

IC50 (Myeloperoxidase): 807 nM | inhibition [1]: Active
Structure (SMILES): CCCCn1nc2ccccc2c1OCC

IC50 (Myeloperoxidase): 1080 nM
Structure (SMILES): COCCn1nc2ccccc2c1OC

IC50 (Myeloperoxidase): 3880 nM
Structure (SMILES): CCCCCn1nc2ccccc2c1OC

IC50 (Myeloperoxidase): 1790 nM
Structure (SMILES): COc1c2ccccc2nn1CCCCO

IC50 (Myeloperoxidase): 910 nM | inhibition [1]: Active
Structure (SMILES): CCCCn1nc2ccccc2c1OC

IC50 (Myeloperoxidase): 1660 nM
Structure (SMILES): COc1c2ccccc2nn1-c1cccc(I)c1

IC50 (Myeloperoxidase): 4150 nM
Structure (SMILES): c1ccc2c(c1)COc1c3ccccc3nn1-2

IC50 (Myeloperoxidase): 900 nM | inhibition [1]: Active
Structure (SMILES): CC1COc2c3ccccc3nn21 (configuration not stated)

IC50 (Myeloperoxidase): 1400 nM
Structure (SMILES): COCCOc1c2ccccc2nn1C(C)C

IC50 (Myeloperoxidase): 4770 nM
Structure (SMILES): COc1c2ccccc2nn1-c1cccc(Cl)c1

IC50 (Myeloperoxidase): 1540 nM
Structure (SMILES): COc1c2ccccc2nn1CCCCCO

IC50 (Myeloperoxidase): 2030 nM
Structure (SMILES): COc1c2ccccc2nn1-c1ccccc1

IC50 (Myeloperoxidase): 1030 nM
Structure (SMILES): CC1(C)COc2c3ccccc3nn21

IC50 (Myeloperoxidase): 722 nM | inhibition [1]: Active
Structure (SMILES): CCOc1c2ccccc2nn1C(C)C

IC50 (Myeloperoxidase): 2000 nM
Structure (SMILES): COc1c2ccccc2nn1-c1ccc(I)cc1
